# Molecular target: T1, Type-1 angiotensin II receptor B (Rattus norvegicus, UniProt P29089)
# T1 sequence (P29089 whole entry): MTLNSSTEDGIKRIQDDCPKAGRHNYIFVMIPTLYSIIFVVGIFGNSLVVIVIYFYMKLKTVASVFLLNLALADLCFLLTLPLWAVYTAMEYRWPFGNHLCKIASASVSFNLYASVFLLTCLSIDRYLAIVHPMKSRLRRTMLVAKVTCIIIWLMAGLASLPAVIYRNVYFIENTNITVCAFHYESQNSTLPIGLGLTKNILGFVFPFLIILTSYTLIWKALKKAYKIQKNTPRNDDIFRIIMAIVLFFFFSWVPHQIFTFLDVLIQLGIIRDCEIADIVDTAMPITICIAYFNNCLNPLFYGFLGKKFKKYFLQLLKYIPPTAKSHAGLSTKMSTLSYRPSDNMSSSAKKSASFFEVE
# Experiment: Binding affinity for rat angiotensin II receptor, type 1
# Conditions: not given
row,IC50 [nM],SMILES
1,150,CCCCc1nc(CCCC)n(Cc2ccc(-c3cnccc3-c3nnn[nH]3)cc2)n1
2,13,CCCCc1nc2c(C)cc(C)nc2n1Cc1ccc(-c2c(C(=O)O)c(N)nc3ccccc23)cc1
3,33,CCc1nc2c(C)cc(C)nc2n1Cc1ccc(-c2c(C(=O)O)ccc3ccccc23)cc1
4,1.9,CCCCC(=O)N(Cc1ccc(-c2ccccc2-c2nnn[nH]2)cc1)[C@H](C(=O)O)C(C)C
5,18,CCc1nc2c(C)cc(C)nc2n1Cc1ccc(-c2ncccc2-c2nn[nH]n2)cc1
6,60,CCCc1nc2c(C)ccnc2n1Cc1ccc(-c2cccnc2-c2nn[nH]n2)cc1
7,41,CCCCc1nc2c(C)cc(C)nc2n1Cc1ccc(-c2c(C(=O)O)cnc3ccccc23)cc1
8,1,CCCc1nc2c(C)ccnc2n1Cc1ccc(-c2ccccc2-c2nn[nH]n2)cc1
9,819,CCc1nc2c(C)cc(C)nc2n1Cc1ccc(-c2ncccc2C(=O)O)cc1
10,215,CCc1nc2c(C)cc(C)nc2n1Cc1ccc(-c2c(CC(=O)O)c(Cl)nc3ccccc23)cc1
11,52,CCc1nc2c(C)cc(C)nc2n1Cc1ccc(-c2c(C(=O)O)c3nnnn3c3ccccc23)cc1
12,13,CCc1nc2c(C)cc(C)nc2n1Cc1ccc(-c2c(C(=O)O)c(NC)nc3ccccc23)cc1
13,5.6,CCCCc1nc(CCCC)n(Cc2ccc(-c3ccccc3-c3nnn[nH]3)cc2)n1
14,4,CCCc1nc2c(C)ccnc2n1Cc1ccc(-c2ccncc2-c2nnn[nH]2)cc1
15,250,CCCCc1nc(CCCC)n(Cc2ccc(-c3ccncc3-c3nnn[nH]3)cc2)n1
16,13,CCc1nc2c(C)cc(C)nc2n1Cc1ccc(-c2c(C(=O)O)c(N)nc3ccccc23)cc1
17,261,CCCc1nc2c(C)cc(C)nc2n1Cc1ccc(-c2c(C(=O)O)c(O)nc3ccccc23)cc1

row,IC50 [nM],SMILES
1,9,CCCc1nc2c(C)cc(C)nc2n1Cc1ccc(-c2c(C(=O)O)c(C)nc3ccccc23)cc1
2,326,CCc1nc2c(C)cc(C)nc2n1Cc1ccc(-c2c(C(=O)O)c(=O)n(C)c3ccccc23)cc1
3,98,CCCCc1nc(CCCC)n(Cc2ccc(-c3ncccc3-c3nnn[nH]3)cc2)n1
4,17,CCc1nc2c(C)cc(C)nc2n1Cc1ccc(-c2c(C(=O)O)cnc3ccccc23)cc1
5,12,CCCc1nc2c(C)cc(C)nc2n1Cc1ccc(-c2c(-c3nn[nH]n3)cnc3ccccc23)cc1
6,7.7,CCCc1nc2c(C)cc(C)nc2n1Cc1ccc(-c2c(C(=O)O)c(Cl)nc3ccccc23)cc1
7,492,CCCN(CCC)c1nc2ccccc2c(-c2ccc(Cn3c(CC)nc4c(C)cc(C)nc43)cc2)c1C(=O)O
8,110,CCCCc1nc(CCCC)n(Cc2ccc(-c3cccnc3-c3nnn[nH]3)cc2)n1
9,66,CCCNc1nc2ccccc2c(-c2ccc(Cn3c(CC)nc4c(C)cc(C)nc43)cc2)c1C(=O)O
10,29,CCc1nc2c(C)cc(C)nc2n1Cc1ccc(-c2c(C(=O)O)c(N(C)C)nc3ccccc23)cc1
11,74,CCc1nc2c(C)cc(C)nc2n1Cc1ccc(-c2c(C(=O)O)c(OC)nc3ccccc23)cc1
12,106,CCCc1nc2c(C)cc(C)nc2n1Cc1ccc(-c2c(C(=O)NS(=O)(=O)c3ccc([N+](=O)[O-])cc3)cnc3ccccc23)cc1
13,0.4,CCc1nc2c(C)cc(C)nc2n1Cc1ccc(-c2ccccc2-c2nnn[nH]2)cc1 [L-158809]
14,6.9,CCc1nc2c(C)cc(C)nc2n1Cc1ccc(-c2c(-c3nnn[nH]3)cnc3ccccc23)cc1
15,0.8,CCCc1nc2c(C)cc(C)nc2n1Cc1ccc(-c2ccccc2-c2nn[nH]n2)cc1
16,4.2,CCCc1nc2c(C)cc(C)nc2n1Cc1ccc(-c2c(C(=O)O)c(N)nc3ccccc23)cc1
17,576,CCc1nc2c(C)cc(C)nc2n1Cc1ccc(-c2c(CC(=O)O)cnc3ccccc23)cc1

# Species: Oryctolagus cuniculus
# Experiment: Inhibition of angiotensin II induced contraction in rabbit aortic strips after 120 minutes contact with the compound
# Assay type: functional
# Conditions: Aorta, 2 h
# Procedure, shortened: (§1)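 Rabbit aortic strips under 2 g resting tension, isometric recording, equilibrated 1 h. A cumulative Ang II concentration–response curve was run first, then a 30 min washout. Antagonist or vehicle was added at several concentrations before a submaximal (70–80%) Ang II challenge; contact time differed by line. Percent inhibition was regressed to give IC50 with P = 0.05 fiducial limits.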
row,IC50 [nM],SMILES
1,170,CCc1nc2c(C)cc(C)nc2n1Cc1ccc(-c2c(C(=O)O)c(=O)n(C)c3ccccc23)cc1
2,2,CCc1nc2c(C)cc(C)nc2n1Cc1ccc(-c2c(-c3nnn[nH]3)cnc3ccccc23)cc1

# Species: Oryctolagus cuniculus
# Experiment: Inhibition of angiotensin II induced contraction in rabbit aortic strips after 60 minutes contact with the compound
# Assay type: functional
# Conditions: Aorta, 1 h
# Procedure, shortened: as §1
row,IC50 [nM],SMILES
1,13,CCCc1nc2c(C)cc(C)nc2n1Cc1ccc(-c2c(C(=O)O)c(C)nc3ccccc23)cc1
2,9.9,CCCCc1nc(Cl)c(CO)n1Cc1ccc(-c2ccccc2-c2nnn[nH]2)cc1 [LOSARTAN]
3,4,CCc1nc2c(C)cc(C)nc2n1Cc1ccc(-c2c(-c3nnn[nH]3)cnc3ccccc23)cc1
4,3.3,CCCc1nc2c(C)cc(C)nc2n1Cc1ccc(-c2c(C(=O)O)c(N)nc3ccccc23)cc1

# — ChEMBL document CHEMBL1148280, “Design, synthesis, structural studies, biological evaluation, and computational simulations of novel potent AT(1) angiotensin II receptor antagonists based on the 4-phenylquinoline structure” (J Med Chem, 2004)
